Assay results from ChEMBL document CHEMBL1275410, “Synergy between polyethylenimine and different families of antibiotics against a resistant clinical isolate of Pseudomonas aeruginosa” (2008).
≈ marks a conversion by molar mass, not a printed value. Calls of active or inactive are those of the source. No cut-off for these calls is given here.

Columns and labels:
Format in all cases: functional
[1] = system: Pseudomonas aeruginosa; test: Antibacterial activity against Pseudomonas aeruginosa 100609 after 20 hrs by broth microdilution assay
Outline: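 Broth microdilution in TSB per CLSI: a 5 × 10^5 CFU/ml inoculum (OD660 0.02) was added to serial twofold antibiotic dilutions. Plates were shaken at 37°C for 20 h. MIC was the lowest concentration with no visible growth, determined in triplicate.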

[2] = system: Pseudomonas aeruginosa; test: FIC index, ratio of MIC for Pseudomonas aeruginosa 100609 in presence of 250 ug/ml polyethylenimine to MIC for Pseudomonas aeruginosa 100609
[3] = system: Pseudomonas aeruginosa; test: FIC index, ratio of MIC for Pseudomonas aeruginosa 25619 in presence of 250 ug/ml polyethylenimine to MIC for Pseudomonas aeruginosa 25619
Outline: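 Checkerboard combination of PEI (mean MW 10 kDa) with antibiotic against P. aeruginosa ATCC 25619, in TSB inoculated at about 5 × 10^5 CFU/ml, run in triplicate. ΣFIC was derived from the combination; 0.5 to 2.0 is read as indifference and ≥4.0 as antagonism.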

[4] = system: Pseudomonas aeruginosa; test: Antibacterial activity against Pseudomonas aeruginosa 100609 assessed as reduction in bacterial count at 0.25 times MIC after 9 hrs by time-kill assay in presence of 250 ug/ml polyethylenimine relative to control
Outline: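 Time-kill assay: TSB was seeded from a 17-h preculture to 5 × 10^7 CFU/ml (set by OD660). Antibiotic was at 25% of MIC, with PEI at a final 250 nM (legend gives 250 μg/ml). Controls were PEI alone, antibiotic alone and bacteria alone. Viable counts on LB agar were taken at 0, 1.5, 3, 6 and 9 h, in triplicate. Synergy was a ≥2.0 mean log10 CFU/ml drop versus antibiotic alone.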

[5] = Pseudomonas aeruginosa, 100609, 20 h

Row | Molecule | MIC [1, 5] [µg/mL] | fractional inhibitory concentration index (FICI) [2] | fractional inhibitory concentration index (FICI) [3] | fold change (FC) [4] | Activity [4] | MIC [1] [µg/mL]
1 | CC1(C)S[C@@H]2[C@H](NC(=O)[C@H](N)c3ccccc3)C(=O)N2[C@H]1C(=O)O [AMPICILLIN] | 2240 (≈ 6410 µM) |  |  |  |  | 
2 | CC1(C)S[C@@H]2[C@H](NC(=O)C(C(=O)O)c3ccccc3)C(=O)N2[C@H]1C(=O)O (some centres undefined) [CARBENICILLIN] | 2240 (≈ 5920 µM) |  |  |  |  | 
3 | CO/N=C(\C(=O)N[C@@H]1C(=O)N2C(C(=O)O)=C(COC(C)=O)CS[C@H]12)c1csc(N)n1 [CEFOTAXIME] | 960 (≈ 2110 µM) | 0.14 |  |  |  | 
4 | CC(C)(O/N=C(\C(=O)N[C@@H]1C(=O)N2C(C(=O)[O-])=C(C[n+]3ccccc3)CS[C@H]12)c1csc(N)n1)C(=O)O [CEFTAZIDIME] | 400 (≈ 732 µM) | 0.04 | 0.09 | 100000 |  | 
5 | O=C(N[C@H](CO)[C@H](O)c1ccc([N+](=O)[O-])cc1)C(Cl)Cl [CHLORAMPHENICOL] | 100 (≈ 309 µM) | 0.41 |  | 100000 |  | 
6 | O=C(O)c1cn(C2CC2)c2cc(N3CCNCC3)c(F)cc2c1=O [CIPROFLOXACIN] | 30 (≈ 90.5 µM) | 1 |  |  |  | 
7 | CC[C@H]1OC(=O)[C@H](C)[C@@H](O[C@H]2C[C@@](C)(OC)[C@@H](O)[C@H](C)O2)[C@H](C)[C@@H](O[C@@H]2O[C@H](C)C[C@H](N(C)C)[C@H]2O)[C@](C)(O)C[C@@H](C)C(=O)[C@H](C)[C@@H](O)[C@]1(C)O [ERYTHROMYCIN] | 140 (≈ 191 µM) | 1 |  |  |  | 
8 | NC[C@@H]1O[C@@H](O[C@H]2[C@H](O)[C@@H](O[C@H]3O[C@H](CO)[C@@H](O)[C@H](N)[C@H]3O)[C@H](N)C[C@@H]2N)[C@@H](O)[C@H](O)[C@H]1O [KANAMYCIN A] | 1600 (≈ 3300 µM) | 1.21 |  |  |  | 
9 | CCn1cc(C(=O)O)c(=O)c2cc(F)c(N3CCNCC3)cc21 [NORFLOXACIN] | 15 (≈ 47 µM) | 0.68 |  |  |  | 
10 | CO[C@@H]1[C@@H](OC(N)=O)[C@@H](O)[C@H](Oc2ccc3c(O)c(NC(=O)c4ccc(O)c(CC=C(C)C)c4)c(=O)oc3c2C)OC1(C)C [NOVOBIOCIN] | 1600 (≈ 2610 µM) | 0.1 | 0.35 | 100000000 |  | 
11 | CC1COc2c(N3CCN(C)CC3)c(F)cc3c(=O)c(C(=O)O)cn1c23 (centres undefined) [OFLOXACIN] | 10 (≈ 27.7 µM) | 1 |  |  |  | 
12 | CCN1CCN(C(=O)N[C@@H](C(=O)N[C@@H]2C(=O)N3[C@@H]2SC(C)(C)[C@@H]3C(=O)O)c2ccccc2)C(=O)C1=O [PIPERACILLIN] | 40 (≈ 77.3 µM) |  |  |  |  | 
13 | CO[C@H]1/C=C/O[C@@]2(C)Oc3c(C)c(O)c4c(O)c(c(/C=N/N5CCN(C)CC5)c(O)c4c3C2=O)NC(=O)/C(C)=C\C=C\[C@H](C)[C@H](O)[C@@H](C)[C@@H](O)[C@@H](C)[C@H](OC(C)=O)[C@@H]1C [RIFAMPIN] | 20 (≈ 24.3 µM) | 0.05 |  | 100000 |  | 
14 | CN(C)[C@@H]1C(O)=C(C(N)=O)C(=O)[C@@]2(O)C(O)=C3C(=O)c4c(O)cccc4[C@@](C)(O)[C@H]3C[C@@H]12 [TETRACYCLINE] | 20 (≈ 45 µM) | 1 |  |  |  | 
15 | CC1(C)S[C@@H]2[C@H](NC(=O)[C@H](C(=O)O)c3ccsc3)C(=O)N2[C@H]1C(=O)O [TICARCILLIN] | 1120 (≈ 2910 µM) |  |  |  |  | 
16 | NC[C@H]1O[C@H](O[C@H]2[C@H](O)[C@@H](O[C@H]3O[C@H](CO)[C@@H](O)[C@H](N)[C@H]3O)[C@H](N)C[C@@H]2N)[C@H](N)C[C@@H]1O [TOBRAMYCIN] | 50 (≈ 107 µM) | 4.81 |  |  |  | 
17 | CN[C@H](CC(C)C)C(=O)N[C@H]1C(=O)N[C@@H](CC(N)=O)C(=O)N[C@H]2C(=O)N[C@H]3C(=O)N[C@H](C(=O)N[C@H](C(=O)O)c4cc(O)cc(O)c4-c4cc3ccc4O)[C@H](O)c3ccc(c(Cl)c3)Oc3cc2cc(c3O[C@@H]2O[C@H](CO)[C@@H](O)[C@H](O)[C@H]2O[C@H]2C[C@](C)(N)[C@H](O)[C@H](C)O2)Oc2ccc(cc2Cl)[C@H]1O [VANCOMYCIN] | 1120 (≈ 773 µM) | 3.4 |  |  | inactive | 
18 | COLISTIN |  | 2.01 |  |  |  | 5
19 | GENTAMICIN |  | 1.72 |  |  |  | 1120
20 | POLYMYXIN B |  | 2.01 |  |  | inactive | 5
